In ChEMBL document CHEMBL1142915, “Synthesis, structure, and estrogenic activity of 4-amino-3-(2-methylbenzyl)coumarins on human breast carcinoma cells” (Bioorg Med Chem, 2007):
Activity calls are given as the source filed them. The rule behind the calls is not given here. Residues, ends and D or L forms follow the SMILES beside them. *: point of attachment. Cbz = O=C(OCc1ccccc1)*

Assays:
[1] = test system: MCF7; assay: Down regulation of estrogen receptor expression in MCF7 cells at 1 uM after 24 hrs; format: functional, cell-based; settings: Homo sapiens
How it was run: (§1)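 MCF-7 cells were kept at least 2 days in phenol red-free DMEM with 10% charcoal-stripped FBS, seeded on glass coverslips at 10^4 cells/cm2, and treated 2 days later for 24 h. After fixation they were immunostained for ERα with HC-20 rabbit antiserum (1:40, 60 min, Triton-permeabilized) and Texas Red amplification. Median nuclear gray level was measured over about 80–120 nuclei per culture and expressed relative to untreated control. Statistics: Kruskal–Wallis with Dunn's test.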

[2] = test system: MCF7; assay: Increase in proliferation of estrogen receptor expressing MCF7 cells at 1 uM after 3 days; format: functional, cell-based; settings: Homo sapiens
How it was run: (§2)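 Cells were held at least 2 days in phenol red-free DMEM with 10% charcoal-stripped FBS at 37 °C and 5% CO2, then plated at 10^4 cells/cm2. On day 1 the medium was replaced with medium containing compound at 10^-6 M. On day 4 cells were trypsinized and counted electronically. Values are % of untreated control, mean of four determinations ±SD, by ANOVA with Dunnett's test.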

[3] = test system: MDA-MB-231; assay: Effect on proliferation of estrogen receptor deficient MDA-MB-231 cells at 1 uM after 3 days; format: functional, cell-based; settings: Homo sapiens; how it was run: as §2
[4] = test system: MCF7; assay: Abrogation of estrogen receptor down regulation in MCF7 cells at 10 uM after 7 hrs; settings: Homo sapiens
[5] = test system: MCF7; assay: Down regulation of estrogen receptor expression in MCF7 cells at 1 nM after 24 hrs; format: functional, cell-based; settings: Homo sapiens; how it was run: as §1
[6] = target: T1, Estrogen receptor (Homo sapiens) (UniProt P03372); assay: Displacement of [3H]17beta-estradiol from estrogen receptor relative to estradiol
T1 sequence (whole entry): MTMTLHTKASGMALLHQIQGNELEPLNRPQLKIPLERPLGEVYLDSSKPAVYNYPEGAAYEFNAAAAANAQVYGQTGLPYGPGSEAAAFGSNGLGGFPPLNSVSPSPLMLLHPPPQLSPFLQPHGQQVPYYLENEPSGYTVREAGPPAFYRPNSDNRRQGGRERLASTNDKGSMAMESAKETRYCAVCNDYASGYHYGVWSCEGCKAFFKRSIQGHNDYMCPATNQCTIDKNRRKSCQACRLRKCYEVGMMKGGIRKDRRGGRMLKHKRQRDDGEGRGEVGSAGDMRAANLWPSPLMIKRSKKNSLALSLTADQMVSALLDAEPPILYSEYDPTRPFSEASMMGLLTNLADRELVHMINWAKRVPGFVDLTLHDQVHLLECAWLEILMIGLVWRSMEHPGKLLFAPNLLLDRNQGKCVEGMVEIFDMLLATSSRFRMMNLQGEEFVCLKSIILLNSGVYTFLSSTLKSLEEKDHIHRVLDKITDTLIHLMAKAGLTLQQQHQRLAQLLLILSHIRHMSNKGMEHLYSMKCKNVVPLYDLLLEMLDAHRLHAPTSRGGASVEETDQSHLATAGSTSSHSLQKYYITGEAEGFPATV
How it was run: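 Purified recombinant human ERα, diluted in 1 mg/mL BSA, adsorbed onto hydroxyapatite, washed, then incubated overnight at 0–4 °C with 1 nM [3H]E2 plus increasing amounts of cold E2 or test compound. HAP-bound radioactivity was extracted with ethanol and counted by liquid scintillation. RBA = […] × 100.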

[7] = test system: MCF7; assay: Inhibition of increase in proliferation of estrogen receptor expressing MCF7 cells at 10 uM after 3 days; format: functional, cell-based; settings: Homo sapiens
[8] = target: T2, Estrogen receptor (Homo sapiens, UniProt P03372); assay: Activity at ER assessed as enhancement of estrogen response element-driven gene transactivation in MVLN cells after 24 hrs by luciferase reporter gene assay relative to control
T2 sequence (P03372 whole entry): T1 sequence (whole entry)

In the case of `Cc1ccccc1Cc1c(NC2CCCCC2)c2ccccc2oc1=O`, the Activity [1] is reported as “Active”, the Activity [2] is reported as “Active” and the Activity [3] is reported as “inactive”.
In the case of `CC(C)C[C@@H](C=O)NC(=O)[C@H](CC(C)C)NC(=O)[C@H](CC(C)C)NC(=O)OCc1ccccc1` (Cbz-Leu-Leu-Leu-aldehyde), the Activity [4] is reported as “Active”.
For `C[C@]12CC[C@@H]3c4ccc(O)cc4CC[C@H]3[C@@H]1CC[C@@H]2O`, the Activity [5] was “Active”.
In the case of `Cc1ccccc1Cc1c(NC2CCCC2)c2ccccc2oc1=O`, the Activity [1] is reported as “Active”, the Activity [2] is reported as “Active” and the Activity [3] is reported as “inactive”. For the same molecule, the RBA [6] was < 0.1%.
In the case of `CCCCCNc1c(Cc2ccccc2C)c(=O)oc2cc(OC)ccc12`, the Activity [3] is reported as “inactive”.
With `C[C@]12CC[C@@H]3c4ccc(O)cc4C[C@@H](CCCCCCCCC[S+]([O-])CCCC(F)(F)C(F)(F)F)[C@H]3[C@@H]1CC[C@@H]2O` (some centres undefined) the Activity [7] was “Active”.
For `CCCCCCCCCCCCNc1c(Cc2ccccc2C)c(=O)oc2ccccc12`, the EC50 [8] was 0.1 µM and the Activity [3] was “inactive”.
For `Cc1ccccc1Cc1c(NCCc2ccccc2)c2ccccc2oc1=O`, the Activity [3] was “inactive”.
